# Experimental data: PubChem BioAssay
# The source made the active and inactive calls.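 How the source made its calls, unless noted: active means GFP response above 150% of the DMSO level; inconclusive means fewer than 70 events counted for a yeast strain; inactive means the rest.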
# How the values were obtained:
# [1] = hit retest on RPL19A-GFP reporter strain – cell-based, S. cerevisiae, flow cytometry, cherry picks, mother/daughter gates, confirmation (AID 2270;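 active means GFP response below 50% of the DMSO control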); settings: 3 h, at 10 µM, stronger effect = lower value, 100 = same GFP as DMSO wells
# [2] = yeast TOR pathway reporter LAP4-GFP change – cell-based, cherry picks, flow cytometry, mother/daughter gates, confirmation (AID 2271;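 active means GFP response above 150% of the DMSO control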;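 further: ratio of sample to DMSO plate mean so 100% equals DMSO level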); settings: S. cerevisiae LAP4-GFP strain, 3 h, at 10 µM, stronger effect = higher value, 100 means same as DMSO control
# Procedure, shortened: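 System: GFP-fusion yeast strain; Incubation: compound exposure 3 h at 30 °C, end-over-end rotation; Measured by: GFP by flow cytometry; Read-out: median GFP fluorescence as percent of plate-mean DMSO wells; Medium: synthetic complete (SC) yeast growth medium; Compound: single test-compound dose, 10 µM final; Benchmarks: DMSO-only negative wells, rapamycin 400 ng/mL positive wells.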
# [3] = TOR pathway reporter MEP2-GFP, retest of hits – S. cerevisiae, flow cytometry GFP, cherry picks, confirmation (AID 2272;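 active means GFP response above 150% of the DMSO control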;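 further: ratio of well signal to plate DMSO mean so 100% equals DMSO level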); settings: S. cerevisiae MEP2-GFP strain, 3 h, at 10 µM, stronger effect = higher value
# [4] = yeast AGP1-GFP fluorescence change, single-dose – cell-based, flow cytometry, S. cerevisiae, cherry picks, confirmation (AID 2273);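 further: median GFP channel fluorescence over the whole cell population gate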; settings: S. cerevisiae AGP1-GFP strain, 3 h, at 10 µM
# [5] = TOR pathway CIT2 reporter hit retest – S. cerevisiae, GFP fusion, cherry picks, mother/daughter gates, confirmation (AID 2274); settings: S. cerevisiae CIT2-GFP strain, flow cytometry, 3 h, at 10 µM, stronger effect = higher value
# [6] = measured here: daughter cell gate
# [7] = measured here: mother cell gate
# [8] = measured here: daughter cell gate response
# [9] = measured here: mother cell gate response
Structure (SMILES),GFP response vs DMSO [1],"GFP response vs DMSO [1, 6] [%]","GFP response vs DMSO [1, 7] [%]",GFP response relative to DMSO [2],"GFP response relative to DMSO [2, 8] [%]","GFP response relative to DMSO [2, 9] [%]",GFP response vs DMSO [3],"GFP response, % of DMSO [4]","GFP response, % of DMSO [5]","GFP response, % of DMSO [5, 6] [%]","GFP response, % of DMSO [5, 7] [%]"
Cc1nc2c(-c3ccc(F)cc3)cnn2c(N)c1-c1ccccc1,99.6% (inactive),97.9,98.8,101% (inactive),97.5,100,103% (inactive),96.7% (inactive),103% (inactive),101,104
CC(=O)Nc1ccc(NC(=O)c2ccccc2F)cc1,99.8% (inactive),100,98.6,94.4% (inactive),94.2,94.1,99% (inactive),100% (inactive),103% (inactive),101,99.3
O=C(NNC(=S)NC(=O)c1cn(-c2ccccc2)nc1-c1ccccc1)c1ccncc1,98% (inactive),101,94.8,143% (inactive),125,146,101% (inactive),99.5% (inactive),98.6% (inactive),103,96
Cc1cccc(Sc2ccc([N+](=O)[O-])cn2)c1,98.6% (inactive),98.9,98,92.4% (inactive),92,92,105% (inactive),104% (inactive),103% (inactive),103,104
COc1ccc(/C=N/Nc2nnc(C)n2N)cc1OC(C)=O,99.5% (inactive),100,99,94.2% (inactive),96.5,92.6,104% (inactive),102% (inactive),104% (inactive),104,103
CC1(C(=O)OCc2cc(=O)n3cc(Br)ccc3n2)CC1(Cl)Cl (configuration not stated),92.5% (inactive),89.9,93.8,133% (inactive),123,139,94.4% (inactive),103% (inactive),88.5% (inactive),87.3,88.8
COc1cc(OC)cc(-c2nc(-c3ccccc3OC)no2)c1,97.8% (inactive),99.3,95.6,97.7% (inactive),97.5,101,114% (inactive),108% (inactive),107% (inactive),108,107
Cc1cccn2c(=O)c(/C=C(\C#N)C(N)=O)c(N3CCN(Cc4ccc5c(c4)OCO5)CC3)nc12,101% (inactive),101,102,101% (inactive),103,101,101% (inactive),100% (inactive),110% (inactive),110,112
COc1cccc2c1Oc1ncccc1N(C(=O)CCC(=O)NCc1cccc(C)c1)C2,98.4% (inactive),98.6,99.2,97.9% (inactive),97.6,98.3,100% (inactive),97.6% (inactive),105% (inactive),106,104
O=C(c1ccc2ccccc2c1)N1CCN(c2ccc(O)cc2)CC1,101% (inactive),100,101,101% (inactive),102,101,106% (inactive),99.3% (inactive),103% (inactive),103,104
CCOc1ccc(N2C(=O)CC(Sc3nccc(C)n3)C2=O)cc1 (configuration not stated),97.3% (inactive),99.3,97.3,97.7% (inactive),97.5,97.4,103% (inactive),102% (inactive),100% (inactive),97.6,102
O=[N+]([O-])c1ccc(SCCc2ccncc2)cc1,94.8% (inactive),97.4,95.4,99.2% (inactive),99.2,98.3,96.2% (inactive),98.7% (inactive),99.7% (inactive),101,101
O=C(Cc1ccc(-c2ccccc2)cc1)OCC(=O)N1CCCC1=O,96.5% (inactive),93.9,97.2,112% (inactive),111,114,97.8% (inactive),96.3% (inactive),91.3% (inactive),89.9,91.2
Cc1csc(Nc2ccccc2C(F)(F)F)n1,96.2% (inactive),94.2,95.9,105% (inactive),104,108,101% (inactive),94.3% (inactive),97.2% (inactive),97.6,94.9
CCCCN(CCCC)S(=O)(=O)c1ccc(C(=O)Nc2nnc(COC)o2)cc1,106% (inactive),106,103,131% (inactive),140,126,149% (inactive),106% (inactive),100% (inactive),103,101
Cn1c(N2CCCC2)nc2c1c(=O)n(Cc1ccc(Cl)cc1)c(=O)n2C,91.8% (inactive),84.5,87.5,126% (inactive),109,121,94.7% (inactive),98.4% (inactive),81.4% (inactive),77.5,76
COc1cccc(NC(=O)c2ccc3c(c2)CCCC3)c1,101% (inactive),98.4,102,96.2% (inactive),97.2,99.3,97.8% (inactive),90.6% (inactive),103% (inactive),101,102
CCN(CC)C(=O)c1ccc2c3c(cccc13)C(=O)N(CCc1ccc(OC)c(OC)c1)C2=O,98.8% (inactive),99.3,98.8,108% (inactive),97.9,109,99.5% (inactive),95.2% (inactive),96.4% (inactive),98.3,94.5
O=[N+]([O-])c1c(Nc2ccccn2)cc(Cl)c2nonc12,139% (inactive),86.3,129,478% (active),123,522,966% (active),143% (inactive),979% (active),103,906
Cc1nonc1C(=O)N/N=C/c1ccc([N+](=O)[O-])o1,100% (inactive),101,101,111% (inactive),109,113,105% (inactive),106% (inactive),105% (inactive),105,104
O=C1CC(Sc2nnc(-c3ccccc3)o2)C(=O)N1c1ccccc1 (configuration not stated),99.9% (inactive),98.7,100,106% (inactive),105,107,102% (inactive),98.7% (inactive),97.8% (inactive),99.7,93.4
COC(=O)c1ccc(NC(=O)c2nc(S(=O)(=O)Cc3cccc(C)c3)ncc2Cl)cc1,98.4% (inactive),96.1,98.7,103% (inactive),102,106,100% (inactive),95.7% (inactive),88.7% (inactive),88.3,86.9
COC(=O)Cn1cc(/C=C/c2cc[n+](C)cc2)c2ccccc21,99.3% (inactive),99.3,98.2,97.7% (inactive),99,98.4,112% (inactive),104% (inactive),104% (inactive),105,104
O=C1C2C3C=CC(CO)(O3)C2C(=O)N1c1ccccc1-c1ccccc1 (configuration not stated),113% (inactive),117,110,135% (inactive),128,132,126% (inactive),109% (inactive),124% (inactive),132,113
CCC(=O)Nc1nc(C)c(-c2csc(Nc3cccc(C(=O)O)c3)n2)s1,97.3% (inactive),97.8,97.3,85.8% (inactive),89.8,87.3,101% (inactive),94.8% (inactive),100% (inactive),101,100
COc1cc(/C=C2/N=C(c3ccccc3)OC2=O)c(F)cc1OCc1ccccc1,99.1% (inactive),100,98,98.9% (inactive),102,98.4,101% (inactive),108% (inactive),106% (inactive),105,106
O=C(O)c1ccc(SCc2cnc(Cl)s2)cc1,104% (inactive),96.7,103,116% (inactive),99,112,110% (inactive),114% (inactive),108% (inactive),101,104
